Screens (PubChem BioAssay)
Hep lipid drop = inhibitors of hepatocyte lipid droplet formation, primary screen, imaging, high-throughput imaging, BODIPY stain | AML12 mouse hepatocytes, oleate lipid droplets | inhibition, % at 6.5 µM | 0.4% of 240,000 active;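 active means lipid droplet intensity inhibited by at least 50%, with more than 500 cells counted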
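System: AML12 hepatocytes (mouse). Probe or stimulus: oleic acid at 100 µM to induce lipid droplet formation. Times: overnight treatment with compound plus oleate. Detection: Image-based BODIPY and DAPI two-channel analysis. Evaluation: percent inhibition of filter-corrected integrated lipid droplet intensity per well.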
SR-BI DiI-HDL act = activators of SR-BI mediated DiI-HDL uptake, primary screen, ldlA[mSR-BI] CHO cells, DiI fluorescence. activation, % at 12.5 µM. 3 h; 100 = double the neutral-control signal. 0.096% of 320,000 active;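 active means mean replicate activation of at least 60% and every replicate at or above 60%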;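 further: 0% = median plate neutral-control signal and 100% = twice that signal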
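System: CHO ldlA[mSR-BI] cells / Medium: HEPES-buffered (25 mM, pH 7.4) F12 plus 0.5% BSA / Probe or stimulus: labelled HDL, 10 µg/mL / Doses: single compound concentration, delivered by pin transfer / Schedule: 3 h, 37 °C / Measured by: DiI fluorescence, bottom read / Measure: cell-associated DiI fluorescence as measure of HDL uptake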
SMARCA2 act = SMARCA2 (BRM) function activators, primary screen, cell-based, luminescence, high throughput; 1% of 370,000 active; MG213 cells, MMTV-luciferase reporter, dexamethasone, overnight; activation, % at 9.1 µM; AID 652017, 2013; in the data active means activation above about 7.8%;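 further: 0% = vehicle wells and 100% = reference activator wells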
Yeast superoxide = reduction of superoxide in aged yeast, primary screen, HTS. S. cerevisiae aged cells, superoxide DHE fluorescence; hits give low values. superoxide response (% of plate mean), % at 10 µM. 0.18% of 330,000 active. AID 2690, 2010;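 active means superoxide response under a set limit, about three screen SD below normal, cut at about 65% in these data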;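 further: yeast aged for seven days with compound at 30 °C before DHE staining; 100% = average MFI of all compound-treated wells on the plate with controls excluded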
SR-BI DiI inh = inhibitors of SR-BI mediated HDL lipid uptake, primary screen, ldlA[mSR-BI] cells, fluorescence, single point; Scavenger receptor class B member 1 (Mus musculus), Q61009; 0.96% of 320,000 active; ldlA[mSR-BI] CHO cells, DiI-HDL uptake fluorescence, 3 h; inhibition, % at 12.5 µM;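 active means mean replicate inhibition of at least 70% and a set share of replicates each scoring 70 or more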;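 further: 0% = median of neutral control wells and 100% = median of positive control wells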
AHR act = AHR activators, primary screen, cell-based, luminescence, luciferase reporter, human | Aryl hydrocarbon receptor (Homo sapiens), P35869 | AHR-responsive luciferase reporter cells | activation, % at 5 µM | 2.5% of 320,000 active | AID 2796, 2010; in the data active means activation above about 47%;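 further: 0% = vehicle wells and 100% = reference agonist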
AHR act cf = AHR activators, confirmation, cell-based, luminescence, luciferase reporter, human. shares compounds with AHR act. human cells, AHR-responsive luciferase reporter. activation, % at 9 µM. 87% of 2,300 active. AID 2845, 2010; in the data active means activation above about 49%;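 further: HepG2 hepatoma cells carrying a DRE-driven firefly luciferase reporter; 0% = vehicle wells and 100% = reference agonist wells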
PXR counter = human PXR activators, counter-screen for AHR activator project, cell-based, luciferase luminescence | 88% of 2,300 active | cell-based PXR reporter | AID 434939, 2010 | activation, % at 11.6 µM | shares compounds with AHR act; in the data active means activation above about 11%;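 further: human hepatoma DPX-2 cells expressing full-length human PXR; 0% = DMSO and 100% = reference agonist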
* hit, by the source's call; ? = inconclusive; / = no result shown. In the library only some 4.3% were active in any assay of this set; here they are far more common.

SMILES	Hep lipid drop	SR-BI DiI-HDL act	SMARCA2 act	Yeast superoxide	SR-BI DiI inh	AHR act	AHR act cf	PXR counter
CN1CCN(Cn2cc(/C=C/C(=O)c3ccccc3)c3ccccc32)CC1	2	-10	/	99	10	86*	110*	47*
Brc1cccc(-c2nnc(SCc3nc4ccccc4[nH]3)o2)c1	/	21	0	99	-21	92*	42	29*
CN1C(=O)/C(=C/c2ccccc2OCc2ccccc2)NC1=S	-17	-10	-2	101	10	90*	64*	30*
O=c1c2ccccc2[nH]c(=S)n1CCC1=CCCCC1	8	-25	-3	114	25	113*	125*	24*
COc1cc(/C=N/NC(=O)c2cccnc2)cc(Br)c1O	-2	9	-1	95	-9	11	/	/
CCOc1ccc(N(CC(=O)Nc2c(C)n(C)n(-c3ccccc3)c2=O)S(=O)(=O)c2cccc3cccnc23)cc1	/	/	-2	/	/	/	/	/
O=C1c2ccccc2-c2nc3ccccc3nc21	8	-23	2	69	23	115*	149*	/
O=S(=O)(N1CCCCC1)n1nnc2cc3ccccc3cc21	/	/	-4	/	/	/	/	/
COc1cc(-n2c(C)nc3cc(C(=O)N4CCN(C(C)=O)CC4)ccc32)cc(OC)c1OC	/	/	-3	/	/	/	/	/
COc1ccccc1NC(=O)OC1CC2CC1[C@H]1CCCCN1[C@H]2C (stereo partly specified)	/	/	-2	/	/	/	/	/
O=C1NC(=Nc2ccccc2)S/C1=C\c1ccccc1	2	7	0	101	-7	28	/	/
O=C(NC(=S)Nc1ccc(Br)cn1)c1cccs1	3	10	7	85	-10	84*	116*	16*
Cc1ccc(NC(=S)Nc2cc(-c3ccccc3)[nH]n2)cc1Cl	-5	-48	-4	85	48	94*	103*	37*
CC(C)C[C@H]1COc2cccc(N3CCCC3)c2S(=O)(=O)N1C	/	/	-3	/	/	/	/	/
CCN1CCn2c3c(c4cc(C)ccc42)CCCC31 (stereo unspecified)	/	-19	1	103	19	81*	105*	11*
COC(=O)c1cccc(Nc2ncnc3ccc(C)cc23)c1	/	-44	1	91	44	13	/	/
O=C(Nc1ccnc(-c2cccnc2)n1)c1ccccc1Cl	/	14	1	92	-14	136*	37	17*
O=C(N/N=C/c1cn(Cc2ccccc2)c2ccccc12)c1cccnc1	-50	-12	-6	123	12	86*	-9	-3
Cc1cc(C)c2[nH]c(O)c(N=NC(=S)NCC3CCCO3)c2c1 (stereo unspecified)	2	17	2	115	-17	124*	100*	114*
COc1ccc(C)cc1NC(=O)Nc1cccc(C)c1	-2	-52	1	108	52	34	/	/
O=C1COc2ccccc2C(c2nnnn2-c2ccc3ccccc3c2)N1C1CC1 (stereo unspecified)	/	/	-1	/	/	/	/	/
Cc1c(NS(=O)(=O)c2cc(C(=O)N(C)Cc3ccccc3)ccc2Cl)c(=O)n(-c2ccccc2)n1C	/	-8	-6	87	8	0	/	/
Clc1ccccc1N/N=C/c1ccc2c(c1)OCO2	6	-12	6	102	12	80*	66*	35*
O=C(NN=C1CCCCC1)c1cc(-c2ccccc2)n[nH]1	-18	11	-3	90	-11	121*	44	17*
COc1ccc(-n2cc(COC(=O)NCCc3c[nH]c4ccccc34)nn2)cc1	/	/	0	/	/	/	/	/
SMILES	Hep lipid drop	SR-BI DiI-HDL act	SMARCA2 act	Yeast superoxide	SR-BI DiI inh	AHR act	AHR act cf	PXR counter
CCC(C)Nc1nc(Cl)nc(N(C#N)CN2C(=O)c3ccccc3S2(=O)=O)n1 (stereo unspecified)	-10	12	6	94	-12	0	/	/
CCC(C)OC(=O)c1[nH]c2c(c1C)C(=O)CC(c1ccc(N(C)C)cc1)C2 (stereo unspecified)	3	-63	3	90	63	82*	35	70*
CC(C)(C)S(=O)N1C[C@@H]2CC(=O)C=C2[C@H]1CCO (stereo partly specified)	/	/	1	/	/	/	/	/
CC(C)CN1C(=O)[C@]2(CC(=O)N(C)C2c2ccccc2)c2cc(-n3cc(CO)nn3)ccc21 (stereo partly specified)	/	/	-5	/	/	/	/	/
O=C(Nc1ccc(Br)cc1)c1cc(-c2ccncc2)nc2ccccc12	/	-62	2	103	62	109*	97*	12*
COCCCN1C(=O)N(c2ccccc2)C(=O)C1CC(=O)Nc1ccccc1 (stereo unspecified)	?	33	1	116	-33	0	/	/
Cn1cc(/C=N\NC(=O)c2cccs2)c2ccccc21	6	-34	5	97	34	149*	110*	21*
Cc1[nH]n(C(N)=S)c(=O)c1N=Nc1cccc(C(F)(F)F)c1	-10	-15	-1	100	15	143*	74*	21*
COC[C@H]1CCCN1c1ccc2c(c1)O[C@@H]1CCN(C1)S2(=O)=O	/	/	-2	/	/	/	/	/
OCCNc1nc(-c2cccnc2)nc2ccccc12	/	28	-1	98	-28	31	/	/
Cc1c(=O)n(OCc2ccccc2)c2ccccc2[n+]1[O-]	/	-5	1	91	5	177*	201*	47*
CCOC(=O)c1ccc(NC(=O)Nc2cccc(C)n2)cc1	8	-1	-1	107	1	-4	/	/
Cn1nc(NC(=O)C(F)(F)F)c2ncc(-c3ccc(Cl)cc3)nc21	-1	-18	6	97	18	134*	131*	37*
O=C(NCCc1ccccc1)OCc1cn(Cc2ccc(Cl)cc2)nn1	/	/	-1	/	/	/	/	/
COc1ccc(NC(=O)Nc2ccc(OC)c(OC)c2)c([N+](=O)[O-])c1	-7	-10	-3	102	10	16	/	/
COCCOc1ccc(C(F)(F)F)cc1NC(=O)COC(=O)c1cc[n+]([O-])cc1	/	15	-3	105	-15	4	/	/
Cc1cccc(N/C(N)=N/c2nc(C)cc(C)n2)c1	/	6	-1	98	-6	81*	50*	12*
CSCc1c(C(=O)Nc2ccc(N3CCOCC3)cc2)oc2ccccc12	3	-6	-2	82	6	87*	95*	13*
O=C(Nc1cccc(S(=O)(=O)N2CCCCCC2)c1)c1ccc2c(c1)OCO2	5	-42	-3	106	42	82*	62*	164*
C/C(=N/Nc1nc(-c2ccc(Cl)cc2)cs1)c1cccs1	12	-79	-1	94	79*	104*	132*	17*
